From ChEMBL document CHEMBL2331324, “Synthesis and biological evaluation of guanidino analogues of roscovitine” (Eur J Med Chem, 2013)

How the values were obtained:
[1] = molecular target: Tyrosine-protein kinase ZAP-70 (Homo sapiens) (UniProt P43403); test: Inhibition of recombinant ZAP70 (unknown origin) assessed as residual activity using [gamma-33P]ATP as substrate at 1 uM
Summary of the method: (§1)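 Kinase panel screen with each compound at 1 µM, in duplicate. Reactions were started with [γ-33P]ATP (800 cpm/pmol) at 5, 20 or 50 µM, chosen per enzyme to be at or below its ATP Km. Reactions were stopped with phosphoric acid and spotted onto P81 filters. Results are given as residual kinase activity.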

[2] = molecular target: Phosphorylase kinase (Homo sapiens) (UniProt P15735+P46020+P46019+Q93100+Q16816); test: Inhibition of recombinant PHK (unknown origin) assessed as residual activity using [gamma-33P]ATP as substrate at 1 uM; type: protein-complex assay
Summary of the method: (§2)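 Selectivity panel run under previously published conditions. Screened at 1 μM in duplicate. Reactions started with [γ-33P]ATP (800 cpm/pmol) at 5, 20 or 50 μM, chosen to be at or below each enzyme's ATP Km. Stopped with phosphoric acid, spotted onto P81 filters. Result expressed as residual kinase activity.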

[3] = molecular target: Calcium/calmodulin-dependent protein kinase type 1 (Homo sapiens) (UniProt Q14012); test: Inhibition of recombinant CAMK1 (unknown origin) assessed as residual activity using [gamma-33P]ATP as substrate at 1 uM
Chain of Calcium/calmodulin-dependent protein kinase type 1 (Homo sapiens) (Q14012 whole entry, looked up): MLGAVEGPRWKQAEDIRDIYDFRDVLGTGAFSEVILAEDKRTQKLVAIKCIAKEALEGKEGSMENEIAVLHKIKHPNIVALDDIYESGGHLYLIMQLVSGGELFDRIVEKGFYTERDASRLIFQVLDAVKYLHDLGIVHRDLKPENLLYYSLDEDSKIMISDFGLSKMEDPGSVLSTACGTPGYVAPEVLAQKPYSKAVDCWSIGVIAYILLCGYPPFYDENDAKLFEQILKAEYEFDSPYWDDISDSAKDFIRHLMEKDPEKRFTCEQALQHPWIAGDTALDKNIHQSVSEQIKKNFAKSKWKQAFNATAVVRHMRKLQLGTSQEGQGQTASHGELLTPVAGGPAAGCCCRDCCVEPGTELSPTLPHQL
Summary of the method: (§3)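 Recombinant kinase panel screened at 1 µM in duplicate. Reactions started with [γ-33P]ATP (800 cpm/pmol) at 5, 20 or 50 µM, chosen to sit at or below each enzyme's ATP Km. Stopped with phosphoric acid and spotted onto P81 filters. Result given as residual kinase activity.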

[4] = molecular target: Serine/threonine-protein kinase TBK1 (Homo sapiens) (UniProt Q9UHD2); test: Inhibition of recombinant TBK1 (unknown origin) assessed as residual activity using [gamma-33P]ATP as substrate at 1 uM; summary of the method: as §1
[5] = molecular target: Tyrosine-protein kinase Yes (Homo sapiens) (UniProt P07947); test: Inhibition of recombinant YES1 (unknown origin) assessed as residual activity using [gamma-33P]ATP as substrate at 1 uM; summary of the method: as §1
[6] = molecular target: Dual specificity protein kinase CLK2 (Homo sapiens) (UniProt P49760); test: Inhibition of recombinant CLK2 (unknown origin) assessed as residual activity using [gamma-33P]ATP as substrate at 1 uM; summary of the method: as §3
[7] = species on record: Homo sapiens; test: Inhibition of recombinant VEGFR (unknown origin) assessed as residual activity using [gamma-33P]ATP as substrate at 1 uM; summary of the method: as §1
[8] = molecular target: Dual specificity tyrosine-phosphorylation-regulated kinase 1A (Homo sapiens) (UniProt Q13627); test: Inhibition of recombinant DYRK1A (unknown origin) assessed as residual activity using [gamma-33P]ATP as substrate at 1 uM; summary of the method: as §3
[9] = molecular target: High affinity nerve growth factor receptor (Homo sapiens) (UniProt P04629); test: Inhibition of recombinant TRKA (unknown origin) assessed as residual activity using [gamma-33P]ATP as substrate at 1 uM; summary of the method: as §1
[10] = molecular target: Aurora kinase A (Homo sapiens) (UniProt O14965); test: Inhibition of recombinant AURA (unknown origin) assessed as residual activity using [gamma-33P]ATP as substrate at 1 uM; summary of the method: as §3
[11] = molecular target: Serine/threonine-protein kinase PLK1 (Homo sapiens) (UniProt P53350); test: Inhibition of recombinant PLK1 (unknown origin) assessed as residual activity using [gamma-33P]ATP as substrate at 1 uM; summary of the method: as §2
[12] = molecular target: Glycogen synthase kinase-3 beta (Homo sapiens) (UniProt P49841); test: Inhibition of recombinant GSK3b (unknown origin) assessed as residual activity using [gamma-33P]ATP as substrate at 1 uM; summary of the method: as §3
[13] = molecular target: RAC-alpha serine/threonine-protein kinase (Homo sapiens) (UniProt P31749); test: Inhibition of recombinant PKB alpha (unknown origin) assessed as residual activity using [gamma-33P]ATP as substrate at 1 uM; summary of the method: as §2
Chain of RAC-alpha serine/threonine-protein kinase (Homo sapiens) (P31749 whole entry): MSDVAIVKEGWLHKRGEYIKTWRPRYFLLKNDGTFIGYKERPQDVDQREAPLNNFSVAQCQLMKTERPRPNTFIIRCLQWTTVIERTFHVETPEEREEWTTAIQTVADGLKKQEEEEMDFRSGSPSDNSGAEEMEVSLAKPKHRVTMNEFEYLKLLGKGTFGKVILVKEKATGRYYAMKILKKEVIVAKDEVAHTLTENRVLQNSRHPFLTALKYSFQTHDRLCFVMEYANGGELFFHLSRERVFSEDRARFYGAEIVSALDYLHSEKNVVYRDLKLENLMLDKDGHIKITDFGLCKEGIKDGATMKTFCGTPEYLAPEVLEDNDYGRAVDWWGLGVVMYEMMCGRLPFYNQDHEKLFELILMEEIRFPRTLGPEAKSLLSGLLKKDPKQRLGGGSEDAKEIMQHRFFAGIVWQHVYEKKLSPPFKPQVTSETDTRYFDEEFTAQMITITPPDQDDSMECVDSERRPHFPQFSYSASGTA

[14] = molecular target: Interleukin-1 receptor-associated kinase 4 (Homo sapiens) (UniProt Q9NWZ3); test: Inhibition of recombinant IRAK4 (unknown origin) assessed as residual activity using [gamma-33P]ATP as substrate at 1 uM; summary of the method: as §3
[15] = molecular target: Serine/threonine-protein kinase PAK 5 (Homo sapiens) (UniProt Q9P286); test: Inhibition of recombinant PAK5 (unknown origin) assessed as residual activity using [gamma-33P]ATP as substrate at 1 uM
Chain of Serine/threonine-protein kinase PAK 5 (Homo sapiens) (Q9P286 whole entry, looked up): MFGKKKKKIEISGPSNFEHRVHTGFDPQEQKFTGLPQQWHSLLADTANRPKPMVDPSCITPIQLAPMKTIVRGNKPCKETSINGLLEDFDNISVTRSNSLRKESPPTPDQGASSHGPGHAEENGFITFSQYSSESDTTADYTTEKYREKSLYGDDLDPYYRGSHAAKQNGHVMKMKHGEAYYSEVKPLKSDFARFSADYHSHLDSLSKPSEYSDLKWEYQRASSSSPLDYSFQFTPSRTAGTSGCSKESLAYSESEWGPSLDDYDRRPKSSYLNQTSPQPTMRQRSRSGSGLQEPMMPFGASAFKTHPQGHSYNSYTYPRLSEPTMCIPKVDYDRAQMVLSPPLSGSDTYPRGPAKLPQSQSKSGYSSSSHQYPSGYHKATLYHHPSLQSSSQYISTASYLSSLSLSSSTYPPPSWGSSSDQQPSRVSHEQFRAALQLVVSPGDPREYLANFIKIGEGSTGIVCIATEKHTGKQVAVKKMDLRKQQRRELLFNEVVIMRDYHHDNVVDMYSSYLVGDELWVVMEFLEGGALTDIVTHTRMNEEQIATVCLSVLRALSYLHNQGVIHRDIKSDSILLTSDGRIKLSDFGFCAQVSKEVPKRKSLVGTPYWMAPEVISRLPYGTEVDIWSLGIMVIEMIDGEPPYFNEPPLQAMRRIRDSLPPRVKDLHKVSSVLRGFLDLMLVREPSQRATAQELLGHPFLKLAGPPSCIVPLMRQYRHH

[16] = molecular target: Ribosomal protein S6 kinase alpha-1 (Homo sapiens) (UniProt Q15418); test: Inhibition of recombinant RSK1 (unknown origin) assessed as residual activity using [gamma-33P]ATP as substrate at 1 uM; summary of the method: as §1
Chain of Ribosomal protein S6 kinase alpha-1 (Homo sapiens) (Q15418 whole entry): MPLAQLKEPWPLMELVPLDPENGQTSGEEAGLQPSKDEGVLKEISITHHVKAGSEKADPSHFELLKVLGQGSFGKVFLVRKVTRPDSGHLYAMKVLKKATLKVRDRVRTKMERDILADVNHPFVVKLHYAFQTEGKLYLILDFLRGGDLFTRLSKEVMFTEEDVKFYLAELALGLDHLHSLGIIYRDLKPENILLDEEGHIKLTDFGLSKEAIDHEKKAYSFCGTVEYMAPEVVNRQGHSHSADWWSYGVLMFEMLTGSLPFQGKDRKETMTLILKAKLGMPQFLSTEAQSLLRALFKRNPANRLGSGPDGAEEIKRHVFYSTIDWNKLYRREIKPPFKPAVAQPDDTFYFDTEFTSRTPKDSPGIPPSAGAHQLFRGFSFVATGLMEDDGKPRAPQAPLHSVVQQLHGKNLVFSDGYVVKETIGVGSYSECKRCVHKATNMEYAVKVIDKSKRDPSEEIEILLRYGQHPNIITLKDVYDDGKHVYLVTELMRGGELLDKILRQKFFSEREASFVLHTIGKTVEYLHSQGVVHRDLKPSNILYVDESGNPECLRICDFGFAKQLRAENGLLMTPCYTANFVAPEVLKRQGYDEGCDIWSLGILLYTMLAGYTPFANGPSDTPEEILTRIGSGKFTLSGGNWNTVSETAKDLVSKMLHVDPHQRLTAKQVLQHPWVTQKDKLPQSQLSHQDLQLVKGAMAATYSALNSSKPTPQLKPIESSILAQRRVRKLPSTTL

[17] = molecular target: Serine/threonine-protein kinase 16 (Homo sapiens) (UniProt O75716); test: Inhibition of recombinant MPSK1 (unknown origin) assessed as residual activity using [gamma-33P]ATP as substrate at 1 uM; summary of the method: as §2
[18] = molecular target: Receptor-interacting serine/threonine-protein kinase 2 (Homo sapiens) (UniProt O43353); test: Inhibition of recombinant RIPK2 (unknown origin) assessed as residual activity using [gamma-33P]ATP as substrate at 1 uM; summary of the method: as §2
[19] = species on record: Homo sapiens; test: Inhibition of recombinant CK1 (unknown origin) assessed as residual activity using [gamma-33P]ATP as substrate at 1 uM; summary of the method: as §3
[20] = molecular target: MAP/microtubule affinity-regulating kinase 4 (Homo sapiens) (UniProt Q96L34); test: Inhibition of recombinant MARK4 (unknown origin) assessed as residual activity using [gamma-33P]ATP as substrate at 1 uM; summary of the method: as §2
[21] = molecular target: Serine/threonine-protein kinase Chk1 (Homo sapiens) (UniProt O14757); test: Inhibition of recombinant CHK1 (unknown origin) assessed as residual activity using [gamma-33P]ATP as substrate at 1 uM; summary of the method: as §3
[22] = molecular target: Protein kinase C zeta type (Homo sapiens) (UniProt Q05513); test: Inhibition of recombinant PKCzeta (unknown origin) assessed as residual activity using [gamma-33P]ATP as substrate at 1 uM; summary of the method: as §2
[23] = molecular target: Tyrosine-protein kinase ABL1 (Homo sapiens) (UniProt P00519); test: Inhibition of recombinant ABL (unknown origin) assessed as residual activity using [gamma-33P]ATP as substrate at 1 uM; summary of the method: as §3
[24] = molecular target: Protein kinase C gamma type (Homo sapiens) (UniProt P05129); test: Inhibition of recombinant PKCgamma (unknown origin) assessed as residual activity using [gamma-33P]ATP as substrate at 1 uM; summary of the method: as §2
[25] = molecular target: Serine/threonine-protein kinase BRSK1 (Homo sapiens) (UniProt Q8TDC3); test: Inhibition of recombinant BRSK1 (unknown origin) assessed as residual activity using [gamma-33P]ATP as substrate at 1 uM; summary of the method: as §3
Chain of Serine/threonine-protein kinase BRSK1 (Homo sapiens) (Q8TDC3 whole entry): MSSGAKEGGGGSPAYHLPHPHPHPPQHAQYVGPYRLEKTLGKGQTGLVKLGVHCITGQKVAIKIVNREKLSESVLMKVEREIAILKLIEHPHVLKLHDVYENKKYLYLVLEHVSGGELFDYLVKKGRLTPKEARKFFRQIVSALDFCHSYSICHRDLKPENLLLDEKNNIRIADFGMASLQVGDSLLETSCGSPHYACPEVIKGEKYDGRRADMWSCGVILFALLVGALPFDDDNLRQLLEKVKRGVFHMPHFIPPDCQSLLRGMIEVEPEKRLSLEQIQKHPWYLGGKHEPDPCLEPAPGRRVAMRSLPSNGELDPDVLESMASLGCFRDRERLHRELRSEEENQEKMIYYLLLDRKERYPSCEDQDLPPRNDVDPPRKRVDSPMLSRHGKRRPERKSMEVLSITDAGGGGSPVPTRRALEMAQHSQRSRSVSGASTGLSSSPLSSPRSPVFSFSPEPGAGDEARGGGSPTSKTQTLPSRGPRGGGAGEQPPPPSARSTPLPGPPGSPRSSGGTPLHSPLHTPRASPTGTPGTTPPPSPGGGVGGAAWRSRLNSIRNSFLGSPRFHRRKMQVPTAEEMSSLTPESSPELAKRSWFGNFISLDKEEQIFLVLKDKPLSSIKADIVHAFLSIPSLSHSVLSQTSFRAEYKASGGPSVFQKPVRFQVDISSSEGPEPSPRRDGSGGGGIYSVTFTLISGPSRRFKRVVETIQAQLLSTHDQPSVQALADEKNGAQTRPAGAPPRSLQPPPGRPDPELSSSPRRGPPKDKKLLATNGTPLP

[26] = molecular target: Ribosomal protein S6 kinase alpha-5 (Homo sapiens) (UniProt O75582); test: Inhibition of recombinant MSK1 (unknown origin) assessed as residual activity using [gamma-33P]ATP as substrate at 1 uM; summary of the method: as §2
[27] = molecular target: Serine/threonine-protein kinase STK11 (Homo sapiens) (UniProt Q15831); test: Inhibition of recombinant LKB1 (unknown origin) assessed as residual activity using [gamma-33P]ATP as substrate at 1 uM; summary of the method: as §2
Chain of Serine/threonine-protein kinase STK11 (Homo sapiens) (Q15831 whole entry): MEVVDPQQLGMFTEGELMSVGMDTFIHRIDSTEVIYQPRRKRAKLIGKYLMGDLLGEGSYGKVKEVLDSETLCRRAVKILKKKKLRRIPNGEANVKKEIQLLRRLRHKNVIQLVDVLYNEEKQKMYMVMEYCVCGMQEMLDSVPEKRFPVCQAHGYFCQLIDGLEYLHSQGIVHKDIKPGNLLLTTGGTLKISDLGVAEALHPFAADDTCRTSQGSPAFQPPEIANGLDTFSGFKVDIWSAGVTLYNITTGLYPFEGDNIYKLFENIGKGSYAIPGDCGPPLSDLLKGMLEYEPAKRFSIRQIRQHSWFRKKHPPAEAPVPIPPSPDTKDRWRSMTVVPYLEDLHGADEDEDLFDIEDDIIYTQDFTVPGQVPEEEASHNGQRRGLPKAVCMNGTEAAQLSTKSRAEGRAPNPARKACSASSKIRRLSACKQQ

[28] = molecular target: Protein kinase C alpha type (Homo sapiens) (UniProt P17252); test: Inhibition of recombinant PKCalpha (unknown origin) assessed as residual activity using [gamma-33P]ATP as substrate at 1 uM; summary of the method: as §2

Chain of Tyrosine-protein kinase ZAP-70 (Homo sapiens) (P43403 whole entry): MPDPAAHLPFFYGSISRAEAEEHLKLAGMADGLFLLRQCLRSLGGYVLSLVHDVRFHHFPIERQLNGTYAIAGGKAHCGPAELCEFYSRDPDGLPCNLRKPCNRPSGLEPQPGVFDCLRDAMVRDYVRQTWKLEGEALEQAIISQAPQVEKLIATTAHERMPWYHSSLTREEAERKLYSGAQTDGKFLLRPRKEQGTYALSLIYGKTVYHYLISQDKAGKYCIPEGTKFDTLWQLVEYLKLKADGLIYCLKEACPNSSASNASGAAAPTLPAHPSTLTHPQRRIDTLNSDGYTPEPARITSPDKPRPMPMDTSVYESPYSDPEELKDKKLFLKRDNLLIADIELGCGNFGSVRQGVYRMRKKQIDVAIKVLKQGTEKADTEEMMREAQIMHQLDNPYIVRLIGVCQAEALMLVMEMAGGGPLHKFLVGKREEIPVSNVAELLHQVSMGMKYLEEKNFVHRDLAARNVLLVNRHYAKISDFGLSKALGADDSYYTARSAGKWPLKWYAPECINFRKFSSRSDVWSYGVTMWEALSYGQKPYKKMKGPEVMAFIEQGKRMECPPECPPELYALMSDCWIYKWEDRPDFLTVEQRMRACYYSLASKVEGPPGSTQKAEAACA

| SMILES | Activity [1] [%] | Activity [2] [%] | Activity [3] [%] | Activity [4] [%] | Activity [5] [%] | Activity [6] [%] | Activity [7] [%] | Activity [8] [%] | Activity [9] [%] | Activity [10] [%] | Activity [11] [%] | Activity [12] [%] | Activity [13] [%] | Activity [14] [%] | Activity [15] [%] | Activity [16] [%] | Activity [17] [%] | Activity [18] [%] | Activity [19] [%] | Activity [20] [%] | also measured |
| --- | --- | --- | --- | --- | --- | --- | --- | --- | --- | --- | --- | --- | --- | --- | --- | --- | --- | --- | --- | --- | --- |
| CC[C@H](CO)Nc1nc(NC(=N)N)c2ncn(C(C)C)c2n1 | 86 | 14 | 35 | 92 | 13 | 4 | 6 | 1 | 24 | 39 | 108 | 37 | 99 | 21 | 18 | 18 | 36 | 72 | 15 | 38 | Activity [21]: 58%; Activity [22]: 68%; Activity [23]: 5%; Activity [24]: 73%; Activity [25]: 44%; Activity [26]: 46%; Activity [27]: 13%; Activity [28]: 71% |
| CC[C@@H](CO)Nc1nc(NC(=N)N)c2ncn(C(C)C)c2n1 | 109 | 12 | 24 | 90 | 11 | 4 | 4 | 1 | 28 | 30 | 108 | 28 | 107 | 11 | 15 | 12 | 28 | 76 | 21 | 29 | Activity [21]: 46%; Activity [22]: 61%; Activity [23]: 6%; Activity [24]: 61%; Activity [25]: 45%; Activity [26]: 38%; Activity [27]: 16%; Activity [28]: 68% |
